pIC50: −log10 of the molar value.
What was measured:
[1] = tested on: HepG2; test: Cytotoxicity against human HepG2 cells after 48 hrs by MTT assay; type: functional, cell-based; conditions: HepG2, 48 h
Summary of the method: (§1)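 Log-phase cells were seeded at about 1 × 10⁵ cells/mL in 96-well plates and allowed to settle 12 h at 37 °C in 5% CO₂. Compounds were added at five concentrations for 48 h. Absorbance was read at dual wavelength 570/630 nm. Survival was expressed as a percentage of control, and IC50 was calculated by the Bliss method (n = 5). Each test was run in triplicate.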

[2] = tested on: T-24; test: Cytotoxicity against human T24 cells after 48 hrs by MTT assay; type: functional, cell-based; conditions: T-24, 48 h; summary of the method: as §1
[3] = tested on: HeLa; test: Resistant factor, ratio of IC50 for human HeLa/TR cells to IC50 for human HeLa cells; type: functional
Summary of the method: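 The resistance index is IC50 on the paclitaxel-resistant line divided by IC50 on the parental sensitive line (A549 or HeLa). Both IC50 values come from the 48 h, five-concentration growth assay with 570/630 nm absorbance read-out and Bliss-method calculation.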

[4] = tested on: A549; test: Cytotoxicity against human A549 cells after 48 hrs by MTT assay; type: functional, cell-based; conditions: A549, 48 h; summary of the method: as §1
[5] = tested on: A549/TR; test: Cytotoxicity against human A549/TR cells after 48 hrs by MTT assay; type: functional, cell-based; summary of the method: as §1
[6] = tested on: HeLa; test: Cytotoxicity against human HeLa cells after 48 hrs by MTT assay; type: functional, cell-based; summary of the method: as §1
[7] = tested on: NCI-H460; test: Induction of apoptosis in human NCI-H460 cells assessed as late apoptotic cells at 5 uM after 24 hrs by Annexin V-FITC/propidium iodide staining based flow cytometric method (reference value: 0.839%); type: functional
[8] = tested on: NCI-H460; test: Induction of apoptosis in human NCI-H460 cells assessed as necrotic cells at 10 uM after 24 hrs by Annexin V-FITC/propidium iodide staining based flow cytometric method (reference value: 1.84%); type: functional
[9] = tested on: NCI-H460; test: Cell cycle arrest in human NCI-H460 cells assessed as accumulation at G2-phase at 5 uM after 48 hrs by propidium iodide staining based flow cytometric method (reference value: 2.37%); type: functional
[10] = tested on: NCI-H460; test: Cell cycle arrest in human NCI-H460 cells assessed as accumulation at G2-phase at 10 uM after 48 hrs by propidium iodide staining based flow cytometric method (reference value: 2.37%); type: functional
[11] = tested on: NCI-H460; test: Induction of apoptosis in human NCI-H460 cells assessed as increase in ROS generation after 24 hrs by DCFH-DA staining based flow cytometric method; type: functional, cell-based
Summary of the method: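 NCI-H460 cells in six-well plates were treated 24 h at 5 or 10 µM, with untreated cells as control. Cells were pelleted at 2000 rpm, washed twice in ice-cold PBS and resuspended in 10 µM DCFH-DA in cell-free medium for 20 min at 37 °C in the dark. After two more PBS washes, fluorescence was read by flow cytometry.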

[12] = tested on: NCI-H460; test: Disruption of mitochondrial membrane potential in human NCI-H460 cells assessed as collapse of mitochondrial membrane potential at 10 uM after 24 hrs by JC-1 staining based flow cytometric method (reference value: 1.98%); type: functional
Summary of the method: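 NCI-H460 cells were treated 24 h at 5 or 10 µM, with untreated cells as control. The medium was replaced, and the JC-1 probe was added 20 min later. Cells were then pelleted at 2000 rpm, washed twice in ice-cold PBS and analysed by flow cytometry with excitation at 488 nm and emission at 530 and 590 nm.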

`COc1ccc(/C=C/C(=O)c2cc(OC)c(OC)c(OC)c2)cc1OCC(=O)Nc1ccccc1Cl` was tested. Which pIC50 [1] did it give?
Its pIC50 is 5.39.

What about the pIC50 [2] of the same compound?
Its pIC50 is 5.24.

And the “Ratio IC50” value [3]?
The value was 1.31.

What about the pIC50 [4] of the same compound?
The pIC50 was 5.28.

And the pIC50 [5]?
Its pIC50 is 5.20.

What about the pIC50 [6] of the same compound?
Its pIC50 is 5.34.

And the Activity [7]?
Its Activity is 3.45%.

And the Activity [8]?
Its Activity is 10.9%.

What about the Activity [9] of the same compound?
The Activity was 11.88%.

What about the Activity [10] of the same compound?
Its Activity is 72.4%.

What about the Activity [11] of the same compound?
The Activity was “Dose-dependent effect”.

And the Activity [12]?
The Activity was 4.86%.

— ChEMBL document CHEMBL4028810, “Synthesis and biological evaluation of novel chalcone derivatives as a new class of microtubule destabilizing agents” (Eur J Med Chem, 2017)
